# Assay results reported in ChEMBL document CHEMBL4396917, “Synthesis and biological evaluation of novel benzylidene-succinimide derivatives as noncytotoxic antiangiogenic inhibitors with anticolorectal cancer activity in vivo” (Eur J Med Chem, 2019).
# Activity calls are given as the source filed them. The rule behind the calls is not given here.
# Experiments:
# Mus musculus = assay: Antiangiogenic activity in Matrigel plug angiogenic Balb/c mouse model assessed as impaired vascularization by measuring loss of red colour in VEGF-supplemented matrigel at 20 to 60 mg/kg, sc measured after 15 days; type: functional, organism-based
# In short: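 Balb/c nude mice (6–8 weeks), three groups, injected subcutaneously with 400 μL Matrigel alone or with VEGF (250 ng/mL) and/or compound; after 15 days plugs removed, weighed and photographed.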
# PC-3 = assay: Cytotoxicity against human PC3 cells assessed as reduction in cell growth after 72 hrs by MTT assay; type: cell-based; conditions: PC-3, 72 h
# HUVEC [1] = assay: Antimigratory activity in HUVEC assessed as reduction in VEGF-induced cell migration at 2.5 uM measured after 12 hrs by wound healing assay relative to control; type: functional; conditions: Homo sapiens
# In short: (§1)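 Confluent HUVECs starved 12 h in M200 with 2% FBS, scratched with pipette tip; fresh M200 with 25 ng/mL VEGF plus vehicle, 2.5 μM sunitinib or compound (1, 2.5 μM); wound imaged at 0, 6, 12 and 24 h by inverted microscopy.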
# HUVEC [2] = assay: Induction of apoptosis in VEGF-stimulated HUVEC assessed as early apoptotic cells at 20 uM after 24 hrs by Annexin V-FITC/propidium iodide staining based flow cytometric analysis (reference value: 7%); type: cell-based; conditions: human
# In short: (§2)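 HUVECs plated at 5×10^5 per well and treated 24 h with 1, 5, 10 or 20 μM. Detached and adherent cells were pooled, washed in ice-cold PBS and resuspended in fresh medium. 1×10^5 cells were stained with annexin-V-FITC in annexin-V buffer for 20 min in the dark, then PI (50 μg/mL) was added. Read-out by flow cytometry.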
# HUVEC [3] = assay: Induction of apoptosis in VEGF-stimulated HUVEC assessed as necrotic cells at 20 uM after 24 hrs by Annexin V-FITC/propidium iodide staining based flow cytometric analysis (reference value: 12.1%); type: cell-based; conditions: human; in short: as §2
# HT-29 [4] = assay: Induction of apoptosis in human HT-29 cells assessed as necrotic cells at 1 uM after 24 hrs by Annexin V-FITC/propidium iodide staining based flow cytometric analysis (reference value: 3.9%); type: cell-based; conditions: ht-29, 24 h
# HT-29 [5] = assay: Induction of apoptosis in human HT-29 cells assessed as late apoptotic cells at 5 uM after 24 hrs by Annexin V-FITC/propidium iodide staining based flow cytometric analysis (reference value: 12.3 to 13.4%); type: cell-based; conditions: ht-29, 24 h
# HT-29 [6] = assay: Induction of apoptosis in human HT-29 cells assessed as early apoptotic cells at 5 uM after 48 hrs by Annexin V-FITC/propidium iodide staining based flow cytometric analysis (reference value: 5.3%); type: cell-based; conditions: ht-29, 48 h
# HT-29 [7] = assay: Induction of apoptosis in human HT-29 cells assessed as early apoptotic cells at 5 uM after 72 hrs by Annexin V-FITC/propidium iodide staining based flow cytometric analysis (reference value: 5.3%); type: cell-based; conditions: ht-29, 72 h
# [8] = target: Vascular endothelial growth factor receptor 2 (Homo sapiens) (UniProt P35968); assay: Inhibition of VEGFR2 in VEGF-stimulated HUVEC assessed as downregulation of Src phosphorylation at Tyr416 residue at 1 to 10 uM pre-incubated for 2 hrs followed by VEGF stimulation and measured after 15 mins by Western blot analysis; type: cell-based
# [9] = target: Vascular endothelial growth factor receptor 2 (Homo sapiens) (UniProt P35968); assay: Inhibition of VEGFR2 in VEGF-stimulated HUVEC assessed as downregulation of ERK1/2 phosphorylation at Thr202/Tyr204 residues at 1 to 10 uM pre-incubated for 2 hrs followed by VEGF stimulation and measured after 15 mins by Western blot analysis; type: cell-based
# In short: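 HUVECs serum-starved overnight, pretreated 2 h with 1, 2.5, 5 or 10 μM compound, then stimulated 15 min with 50 ng/mL VEGF165. Lysed in Tris/EDTA/Triton/deoxycholate/SDS buffer with phosphatase and protease inhibitors. Protein equalized by Bradford, about 20 μg resolved on gradient SDS-PAGE. Blots probed for phospho and total VEGFR2 (Tyr1175), ERK1/2 (Thr202/Tyr204) and AKT (Ser473) against actin, with HRP/ECL detection.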
# HUVEC [10] = assay: Effect on total FAK expression in VEGF-induced HUVEC at 1 to 20 uM pre-incubated for 2 hrs followed by VEGF stimulation and measured after 15 mins by Western blot analysis; type: ADME, cell-based; conditions: human, 0.25 h
# In short: (§3)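 HUVECs serum-starved overnight, pretreated with compound (methods: 1, 2.5, 5, 10 μM for 2 h; legend: 1, 5, 10, 20 μM for 1.5 h), then VEGF 50 ng/mL (methods: VEGF165, 15 min; legend: 30 min); lysates equalized by Bradford, ~20 μg protein resolved on gradient SDS-PAGE, immunoblotted, ECL detection.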
# HUVEC [11] = assay: Effect on total ERK expression in VEGF-induced HUVEC at 1 to 20 uM pre-incubated for 2 hrs followed by VEGF stimulation and measured after 15 mins by Western blot analysis; type: ADME, cell-based; conditions: human, 0.25 h; in short: as §3
# HT-29 [12] = assay: Inhibition of Akt/mTOR signalling in human HT-29 cells assessed as reduction in mTOR phosphorylation at Ser2448 residue incubated for 24 hrs by immunoblot analysis; type: cell-based
# In short: (§4)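 HT29 cells were exposed to the indicated concentrations for 24 h. Cell lysates were then immunoblotted for the phosphorylated proteins.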
# HT-29 [13] = assay: Inhibition of Akt/mTOR signalling in human HT-29 cells assessed as reduction in AKT phosphorylation at Ser473 residue incubated for 24 hrs by immunoblot analysis; type: cell-based; in short: as §4
# HT-29 [14] = assay: Downregulation of VEGF expression in human HT-29 cells after 24 hrs by immunoblot analysis; type: functional, cell-based
# HT-29 [15] = assay: Downregulation of VEGF mRNA expression in human HT-29 cells after 24 hrs by RT-qPCR assay; type: functional, cell-based
# In short: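 HT29 cells treated with 1, 5, 10 or 20 μM for 24 h; total RNA extracted with TRIzol; SYBR Green qPCR, 40 cycles of 5 s at 95°C and 60 s at 60°C in 20-μL reactions.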
# HT-29 [16] = assay: Antitumor activity against human HT-29 cells xenografted in mouse assessed as increase in apoptosis in tumor at 20 to 60 mg/kg, po administered every ither day for 3 weeks and measured at 20 days post treatment by TUNEL assay; type: functional, organism-based
# HUVEC [17] = assay: Antimigratory activity in HUVEC assessed as reduction in VEGF-induced cell migration measured after 6 to 24 hrs by wound healing assay; type: functional, cell-based; conditions: Homo sapiens; in short: as §1
# HT-29 [18] = assay: Antiangiogenic activity against human HT-29 cells xenografted in mouse assessed as mean vessel density in tumour at 20 to 60 mg/kg, po administered every other day for 3 weeks measured at 20 days post-treatment; type: functional
# HT-29 [19] = assay: Antiangiogenic activity in human HT-29 cells assessed as decrease in secreted MMP2 activity at 1 to 20 uM after 24 hrs by gelatin zymography; type: functional, cell-based
# In short: (§5)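 HT29 cells treated 1, 5, 10 or 20 μM for 24 h; supernatant run non-reducing on 10% SDS-PAGE with 2% gelatin; SDS removed with 2% Triton X-100, gel incubated 48 h at 37°C in Tris pH 7.5/NaCl/CaCl2 buffer, Coomassie stained; clear MMP-2 and MMP-9 bands quantified by densitometry.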
# HT-29 [20] = assay: Antiangiogenic activity in human HT-29 cells assessed as decrease in secreted MMP9 activity at 1 to 20 uM after 24 hrs by gelatin zymography; type: functional, cell-based; in short: as §5
# Sequence of Vascular endothelial growth factor receptor 2 (Homo sapiens) (P35968 whole entry): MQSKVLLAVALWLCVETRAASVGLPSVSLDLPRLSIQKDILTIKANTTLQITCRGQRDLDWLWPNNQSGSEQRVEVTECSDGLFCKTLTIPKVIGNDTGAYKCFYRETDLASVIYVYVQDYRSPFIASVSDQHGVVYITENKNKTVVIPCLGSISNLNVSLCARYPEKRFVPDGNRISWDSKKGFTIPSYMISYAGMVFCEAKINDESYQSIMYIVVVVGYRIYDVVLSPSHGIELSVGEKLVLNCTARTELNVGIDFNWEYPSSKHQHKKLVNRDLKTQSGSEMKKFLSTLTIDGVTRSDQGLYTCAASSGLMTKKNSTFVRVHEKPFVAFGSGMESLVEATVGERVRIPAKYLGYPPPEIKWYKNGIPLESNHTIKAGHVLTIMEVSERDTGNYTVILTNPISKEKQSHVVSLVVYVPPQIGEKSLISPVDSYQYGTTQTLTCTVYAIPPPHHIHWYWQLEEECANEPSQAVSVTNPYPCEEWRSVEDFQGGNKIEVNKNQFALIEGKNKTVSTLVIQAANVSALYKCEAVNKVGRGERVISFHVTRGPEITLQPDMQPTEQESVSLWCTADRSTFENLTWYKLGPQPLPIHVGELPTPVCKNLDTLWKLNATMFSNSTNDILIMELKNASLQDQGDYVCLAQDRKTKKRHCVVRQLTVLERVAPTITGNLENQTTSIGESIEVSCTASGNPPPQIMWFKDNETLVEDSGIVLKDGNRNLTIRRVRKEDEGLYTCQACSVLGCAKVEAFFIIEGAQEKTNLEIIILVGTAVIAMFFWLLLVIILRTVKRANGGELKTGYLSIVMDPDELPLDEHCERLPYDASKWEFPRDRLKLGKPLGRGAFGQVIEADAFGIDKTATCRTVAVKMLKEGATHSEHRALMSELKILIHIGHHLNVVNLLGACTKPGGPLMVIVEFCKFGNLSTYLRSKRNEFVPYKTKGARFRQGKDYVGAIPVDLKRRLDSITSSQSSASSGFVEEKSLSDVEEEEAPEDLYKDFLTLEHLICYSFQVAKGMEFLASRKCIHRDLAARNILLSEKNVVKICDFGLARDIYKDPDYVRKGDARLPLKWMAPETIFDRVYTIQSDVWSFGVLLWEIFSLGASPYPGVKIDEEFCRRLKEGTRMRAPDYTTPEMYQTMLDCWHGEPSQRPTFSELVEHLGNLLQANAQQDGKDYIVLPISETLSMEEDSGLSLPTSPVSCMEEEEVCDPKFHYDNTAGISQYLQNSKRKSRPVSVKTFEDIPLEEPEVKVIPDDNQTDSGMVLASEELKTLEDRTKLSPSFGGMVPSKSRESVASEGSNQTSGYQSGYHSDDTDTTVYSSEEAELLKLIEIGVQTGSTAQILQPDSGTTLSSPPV
smiles,measurement,setting,value
COc1ccc(NC(=O)c2cccc(/C=C3\CC(=O)N(c4ccc(C)cc4)C3=O)c2)cc1,Activity,Mus musculus,Active
same,IC50,PC-3,> 100 µM
same,inhibition at 2.5 µM,HUVEC [1],50%
same,Activity,HUVEC [2],9.8%
same,Activity,HUVEC [3],5.6%
same,Activity,HT-29 [4],4.4%
same,Activity,HT-29 [5],15.9 to 18.4%
same,Activity,HT-29 [6],9.7%
same,Activity,HT-29 [7],9.8%
same,inhibition,[8],Active
same,inhibition,[9],Active
same,Activity,HUVEC [10],Not Active
same,Activity,HUVEC [11],Not Active
same,inhibition,HT-29 [12],Dose-dependent effect
same,inhibition,HT-29 [13],Dose-dependent effect
same,inhibition,HT-29 [14],Dose-dependent effect
same,inhibition,HT-29 [15],inactive
same,Activity,HT-29 [16],Active
same,inhibition,HUVEC [17],Dose-dependent effect
same,Activity,HT-29 [18],5%
same,inhibition,HT-29 [19],Active
same,inhibition,HT-29 [20],Active
